Here are results for three compounds from ChEMBL document CHEMBL5653631, “A Potent and Selective ULK1 Inhibitor Suppresses Autophagy and Sensitizes Cancer Cells to Nutrient Stress” (iScience, 2018).

Assay [1] has as its target T1, Serine/threonine-protein kinase TAO1 (Homo sapiens) (UniProt Q7L7X3).
T1 sequence (whole entry): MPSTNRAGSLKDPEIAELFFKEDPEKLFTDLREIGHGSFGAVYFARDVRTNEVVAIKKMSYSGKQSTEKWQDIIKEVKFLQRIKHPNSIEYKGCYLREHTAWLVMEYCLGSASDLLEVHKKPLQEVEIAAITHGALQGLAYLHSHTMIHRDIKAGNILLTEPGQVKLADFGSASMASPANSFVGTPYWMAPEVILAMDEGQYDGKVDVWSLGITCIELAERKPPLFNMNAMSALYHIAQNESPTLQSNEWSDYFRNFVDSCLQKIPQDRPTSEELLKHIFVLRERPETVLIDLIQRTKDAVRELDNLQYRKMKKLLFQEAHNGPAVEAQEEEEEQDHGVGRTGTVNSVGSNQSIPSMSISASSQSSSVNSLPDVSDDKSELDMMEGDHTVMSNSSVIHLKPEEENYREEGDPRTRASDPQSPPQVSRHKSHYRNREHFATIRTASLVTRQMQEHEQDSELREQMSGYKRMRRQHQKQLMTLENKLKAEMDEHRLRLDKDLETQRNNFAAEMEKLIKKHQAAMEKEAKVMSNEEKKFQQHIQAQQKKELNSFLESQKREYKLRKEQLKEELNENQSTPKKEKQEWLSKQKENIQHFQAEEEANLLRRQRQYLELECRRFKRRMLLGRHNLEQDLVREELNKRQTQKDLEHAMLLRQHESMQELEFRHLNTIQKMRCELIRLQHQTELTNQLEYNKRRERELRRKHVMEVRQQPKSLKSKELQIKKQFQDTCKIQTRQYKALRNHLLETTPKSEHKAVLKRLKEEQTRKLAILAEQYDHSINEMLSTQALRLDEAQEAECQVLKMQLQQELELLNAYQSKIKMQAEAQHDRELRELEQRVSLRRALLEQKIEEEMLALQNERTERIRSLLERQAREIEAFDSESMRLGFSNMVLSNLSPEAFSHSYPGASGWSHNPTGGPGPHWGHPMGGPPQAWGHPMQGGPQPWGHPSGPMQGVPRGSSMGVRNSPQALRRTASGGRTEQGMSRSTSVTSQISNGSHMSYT
In words: Inhibition of human recombinant TAO1 at 40 nM related to control ULK1.

The target in assay [2] is Serine/threonine-protein kinase SIK1 (Homo sapiens) (UniProt P57059). In words: Inhibition of human recombinant SIK at 40 nM related to control ULK1.
Assay [3] addresses Serine/threonine-protein kinase WNK1 (Homo sapiens) (UniProt Q9H4A3). In words: Inhibition of human recombinant Wnk1 at 500 nM related to control ULK1.
Assay [4] concerns the target T2, Serine/threonine-protein kinase BRSK1 (Homo sapiens) (UniProt Q8TDC3).
T2 sequence (whole entry): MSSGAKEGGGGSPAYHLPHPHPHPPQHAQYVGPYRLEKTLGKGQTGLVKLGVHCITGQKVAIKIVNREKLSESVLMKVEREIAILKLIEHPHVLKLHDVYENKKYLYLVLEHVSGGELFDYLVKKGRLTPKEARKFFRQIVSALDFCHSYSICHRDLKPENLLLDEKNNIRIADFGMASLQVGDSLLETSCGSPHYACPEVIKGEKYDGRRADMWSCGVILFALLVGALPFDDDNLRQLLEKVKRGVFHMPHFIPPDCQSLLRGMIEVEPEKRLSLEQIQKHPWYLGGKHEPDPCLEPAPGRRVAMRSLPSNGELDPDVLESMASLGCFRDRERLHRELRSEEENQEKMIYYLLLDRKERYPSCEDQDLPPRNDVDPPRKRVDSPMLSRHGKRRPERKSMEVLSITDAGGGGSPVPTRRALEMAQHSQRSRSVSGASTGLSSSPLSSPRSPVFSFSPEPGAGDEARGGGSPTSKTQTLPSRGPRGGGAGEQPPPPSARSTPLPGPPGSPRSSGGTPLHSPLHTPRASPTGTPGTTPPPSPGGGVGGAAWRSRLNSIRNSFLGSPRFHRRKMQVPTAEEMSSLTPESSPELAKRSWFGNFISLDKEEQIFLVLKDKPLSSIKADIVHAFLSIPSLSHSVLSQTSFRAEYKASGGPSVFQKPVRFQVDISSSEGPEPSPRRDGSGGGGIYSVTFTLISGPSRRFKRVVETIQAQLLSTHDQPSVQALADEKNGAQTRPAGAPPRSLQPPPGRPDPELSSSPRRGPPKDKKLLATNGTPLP
As to the kind of experiment: Inhibition of human recombinant BRSK1 at 500 nM related to control ULK1. In short, it runs like this: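 Recombinant human kinase panel (327 kinases) run as radiometric activity assays, each kinase in duplicate at one compound concentration. Activity remaining expressed relative to vehicle control; percent inhibition taken as 100% minus % activity remaining.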

Assay [5] has as its target T3, Aurora kinase A (Homo sapiens) (UniProt O14965).
T3 sequence (whole entry): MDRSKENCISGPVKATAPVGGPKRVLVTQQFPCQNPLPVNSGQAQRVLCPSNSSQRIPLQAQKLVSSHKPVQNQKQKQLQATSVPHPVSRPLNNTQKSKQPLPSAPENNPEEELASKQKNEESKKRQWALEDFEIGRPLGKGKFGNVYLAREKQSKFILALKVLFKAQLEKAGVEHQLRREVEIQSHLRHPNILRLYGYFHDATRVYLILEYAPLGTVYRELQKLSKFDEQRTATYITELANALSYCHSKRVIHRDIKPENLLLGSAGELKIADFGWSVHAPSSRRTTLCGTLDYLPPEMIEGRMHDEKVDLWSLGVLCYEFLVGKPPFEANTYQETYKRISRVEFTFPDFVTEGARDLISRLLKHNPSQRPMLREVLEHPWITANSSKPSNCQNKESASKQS
As to the kind of experiment: Inhibition of human recombinant AurA at 15 nM in presence of ATP by radiometric assay relative to control. In short, it runs like this: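 Panel of 327 recombinant human kinases, each assayed in vitro by radiometric activity assay in duplicate at a single inhibitor concentration per compound, chosen with reference to its ULK1 inhibition. Activity remaining was expressed as percent of vehicle control, and percent inhibition was calculated as 100 minus percent activity remaining.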

Sequence of Serine/threonine-protein kinase SIK1 (Homo sapiens) (P57059 whole entry): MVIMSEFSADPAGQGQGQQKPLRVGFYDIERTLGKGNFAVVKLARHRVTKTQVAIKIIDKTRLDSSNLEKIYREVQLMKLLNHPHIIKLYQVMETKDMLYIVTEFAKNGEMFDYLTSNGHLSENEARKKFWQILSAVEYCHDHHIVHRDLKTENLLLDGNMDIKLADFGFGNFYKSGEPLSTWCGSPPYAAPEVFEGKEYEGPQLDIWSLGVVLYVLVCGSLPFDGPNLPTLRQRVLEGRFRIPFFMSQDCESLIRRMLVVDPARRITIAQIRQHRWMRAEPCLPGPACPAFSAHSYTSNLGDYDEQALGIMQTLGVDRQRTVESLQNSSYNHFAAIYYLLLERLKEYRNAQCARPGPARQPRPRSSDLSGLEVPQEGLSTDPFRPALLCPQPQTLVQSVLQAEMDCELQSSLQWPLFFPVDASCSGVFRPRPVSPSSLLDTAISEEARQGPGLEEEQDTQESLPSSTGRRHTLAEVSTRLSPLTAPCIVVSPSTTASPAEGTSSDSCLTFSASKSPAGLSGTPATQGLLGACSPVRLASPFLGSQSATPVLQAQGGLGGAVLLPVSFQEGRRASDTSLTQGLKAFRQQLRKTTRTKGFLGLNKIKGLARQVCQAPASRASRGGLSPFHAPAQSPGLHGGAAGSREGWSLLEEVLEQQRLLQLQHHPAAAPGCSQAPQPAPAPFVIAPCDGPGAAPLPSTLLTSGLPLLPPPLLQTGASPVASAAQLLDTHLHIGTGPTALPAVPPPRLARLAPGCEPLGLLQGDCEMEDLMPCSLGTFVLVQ
Sequence of Serine/threonine-protein kinase WNK1 (Homo sapiens) (Q9H4A3 whole entry, looked up): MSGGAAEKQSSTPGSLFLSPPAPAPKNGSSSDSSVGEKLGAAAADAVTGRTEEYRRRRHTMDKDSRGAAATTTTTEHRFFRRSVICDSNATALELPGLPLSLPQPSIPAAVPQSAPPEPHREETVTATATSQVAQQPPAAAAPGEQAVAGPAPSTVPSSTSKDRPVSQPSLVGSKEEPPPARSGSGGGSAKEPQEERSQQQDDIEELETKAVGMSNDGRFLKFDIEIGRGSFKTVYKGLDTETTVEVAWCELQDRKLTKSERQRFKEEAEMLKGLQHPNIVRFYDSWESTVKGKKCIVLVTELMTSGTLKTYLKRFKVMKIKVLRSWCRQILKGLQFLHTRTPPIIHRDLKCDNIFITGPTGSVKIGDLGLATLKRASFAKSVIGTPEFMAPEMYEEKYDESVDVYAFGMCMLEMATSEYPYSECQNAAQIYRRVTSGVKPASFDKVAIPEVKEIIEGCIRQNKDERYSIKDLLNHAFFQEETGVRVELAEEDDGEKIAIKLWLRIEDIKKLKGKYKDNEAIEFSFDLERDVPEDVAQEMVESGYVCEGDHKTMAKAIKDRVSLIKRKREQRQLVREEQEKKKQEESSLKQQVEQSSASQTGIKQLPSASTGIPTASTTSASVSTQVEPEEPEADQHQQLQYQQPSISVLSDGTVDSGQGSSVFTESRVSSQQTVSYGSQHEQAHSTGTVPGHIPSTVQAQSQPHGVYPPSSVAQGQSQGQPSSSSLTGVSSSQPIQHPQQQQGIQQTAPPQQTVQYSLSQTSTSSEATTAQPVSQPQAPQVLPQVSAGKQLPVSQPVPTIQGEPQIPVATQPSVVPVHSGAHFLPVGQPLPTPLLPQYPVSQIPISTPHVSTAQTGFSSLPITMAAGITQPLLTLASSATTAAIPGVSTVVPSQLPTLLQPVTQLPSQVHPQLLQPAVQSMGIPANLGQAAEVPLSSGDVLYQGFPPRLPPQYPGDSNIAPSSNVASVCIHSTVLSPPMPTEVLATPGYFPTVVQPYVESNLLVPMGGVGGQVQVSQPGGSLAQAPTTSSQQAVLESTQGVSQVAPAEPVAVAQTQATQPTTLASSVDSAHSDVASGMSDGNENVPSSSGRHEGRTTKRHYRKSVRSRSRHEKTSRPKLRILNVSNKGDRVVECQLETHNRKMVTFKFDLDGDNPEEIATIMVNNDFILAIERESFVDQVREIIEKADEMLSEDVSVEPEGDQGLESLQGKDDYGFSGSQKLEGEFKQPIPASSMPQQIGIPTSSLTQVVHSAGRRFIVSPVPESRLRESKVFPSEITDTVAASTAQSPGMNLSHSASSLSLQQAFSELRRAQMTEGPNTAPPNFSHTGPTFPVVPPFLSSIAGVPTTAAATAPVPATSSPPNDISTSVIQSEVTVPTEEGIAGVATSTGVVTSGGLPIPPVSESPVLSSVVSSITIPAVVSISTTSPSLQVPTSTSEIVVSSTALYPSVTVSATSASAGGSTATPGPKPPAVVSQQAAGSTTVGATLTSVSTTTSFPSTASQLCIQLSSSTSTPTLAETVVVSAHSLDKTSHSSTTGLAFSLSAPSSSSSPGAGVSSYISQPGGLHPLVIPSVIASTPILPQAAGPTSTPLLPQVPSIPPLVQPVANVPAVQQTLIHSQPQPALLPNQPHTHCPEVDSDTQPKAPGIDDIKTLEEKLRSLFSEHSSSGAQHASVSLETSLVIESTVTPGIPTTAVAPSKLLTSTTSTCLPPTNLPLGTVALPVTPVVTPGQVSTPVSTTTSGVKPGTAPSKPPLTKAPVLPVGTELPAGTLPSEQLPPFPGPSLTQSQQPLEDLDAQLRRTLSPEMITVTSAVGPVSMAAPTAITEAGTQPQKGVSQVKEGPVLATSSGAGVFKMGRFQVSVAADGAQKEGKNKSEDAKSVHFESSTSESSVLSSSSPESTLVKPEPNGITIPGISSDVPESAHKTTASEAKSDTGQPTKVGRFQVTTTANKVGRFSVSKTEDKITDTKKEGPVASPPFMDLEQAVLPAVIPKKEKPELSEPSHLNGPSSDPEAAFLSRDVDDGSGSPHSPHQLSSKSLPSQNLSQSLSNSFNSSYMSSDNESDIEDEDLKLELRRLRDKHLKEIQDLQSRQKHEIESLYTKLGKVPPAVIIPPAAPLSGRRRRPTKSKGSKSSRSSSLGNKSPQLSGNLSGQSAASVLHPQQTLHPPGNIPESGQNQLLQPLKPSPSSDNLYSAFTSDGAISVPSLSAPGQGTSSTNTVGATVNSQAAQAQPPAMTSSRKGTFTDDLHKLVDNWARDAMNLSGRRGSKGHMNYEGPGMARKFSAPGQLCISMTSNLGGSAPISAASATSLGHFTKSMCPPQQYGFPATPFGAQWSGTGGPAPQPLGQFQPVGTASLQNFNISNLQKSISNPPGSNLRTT

For `O=C(N[C@@H](C1CC1)C(F)(F)F)c1cc(-c2cnn3cc(-c4ccc(F)cc4)cnc23)cs1`, the fold change (FC) in assay [1] stood at 0; in assay [2], 0.27. Consider `CNC(=O)c1ccccc1Oc1nc(Nc2cc(OC)c(OC)c(OC)c2)ncc1Br`, for which the fold change (FC) in assay [3] came out at 0; in assay [4], 0.03. Broadly, the inhibition is the change of the read-out against control, counted positive when it falls. As for `CC(C)[C@H](NC(=O)c1cc(-c2cnn3cc(-c4ccc(OCCN5CCCCC5)cc4)cnc23)cs1)C(F)(F)F`, the inhibition in assay [5] is 13%.
